Data from ChEMBL document CHEMBL4196022, “Alkynyl-containing phenylthiazoles: Systemically active antibacterial agents effective against methicillin-resistant Staphylococcus aureus (MRSA)” (Eur J Med Chem, 2018).
≈ marks a conversion by molar mass, not a printed value.

How the values were obtained:
[1] = tested on: Staphylococcus aureus; assay: Antibacterial activity against methicillin-resistant Staphylococcus aureus NRS119 after 20 hrs by broth microdilution assay; format: functional; conditions: NRS119, 20 h
Summary of the method: (§1)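 Broth microdilution per CLSI in cation-adjusted Mueller Hinton broth. Compounds serially diluted, in triplicate. Incubation at 37 °C for at least 20 hours. MIC taken as the lowest concentration with no visible bacterial growth.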

[2] = Terminal phase volume of distribution in Sprague-Dawley rat at 2 uM administered as single iv bolus dose by LC-MS/MS analysis; format: ADME, organism-based; conditions: in vivo, read-out: Vbeta
Summary of the method: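 Male naïve Sprague-Dawley rats (three animals) received an IV bolus of a 2 μM solution. EDTA-K2 blood was sampled over 12 h post dose. Plasma was protein-precipitated with acetonitrile and quantified by LC/MS/MS. Parameters came from two-compartmental pharmacokinetic analysis.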

[3] = tested on: Staphylococcus aureus; assay: Antibacterial activity against vancomycin-resistant Staphylococcus aureus VRS12 after 20 hrs by broth microdilution assay; format: functional; conditions: VRS12, 20 h; summary of the method: as §1
[4] = tested on: Staphylococcus aureus; assay: Antibacterial activity against methicillin-resistant Staphylococcus aureus USA300 after 20 hrs by broth microdilution assay; format: functional; conditions: USA300, 20 h; summary of the method: as §1

C/C(=N\NC(=N)N)c1sc(-c2ccc(C#CC3CC3)cc2)nc1C
MIC [1]: 2 µg/mL (≈ 5.93 µM)
Vd at 2 µM [2]: 18.5 L
MIC [3]: 2 µg/mL (≈ 5.93 µM)
MIC [4]: 2 µg/mL (≈ 5.93 µM)
